pEC50, pIC50, pKi: −log10 of the molar value. Calls of active or inactive are those of the source. The rule behind the calls is not given here.
Legend:
[1] = AUC in Sprague-Dawley rat at 10 mg/kg, po; assay type: ADME, organism-based; design: dose 10 mg/kg, route oral; details: plasma
[2] = biological target: T1, Growth hormone secretagogue receptor type 1 (Homo sapiens, UniProt Q92847); assay: Agonist activity at GHSR; assay type: functional
[3] = Volume of distribution in monkey at 5 mg/kg, iv; assay type: ADME, organism-based, Macaca mulatta; design: dose 5 mg/kg, route intravenous; details: rhesus monkey, in vivo
[4] = AUC in CD1 mouse at 10 mg/kg, po; assay type: ADME, organism-based; design: dose 10 mg/kg, route oral; details: plasma
How it was run: (§1)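 CD-1 mice, three animals, dosed i.v. at 5 mg/kg and by oral gavage at 10 mg/kg. Plasma CL, Vd, t1/2, Cmax, Tmax, oral AUC and F% were derived. Brain concentrations and brain/plasma ratios at 1 and 4 h were taken from the i.v. dosing.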

[5] = Cmax in CD1 mouse at 10 mg/kg, ip; assay type: ADME, organism-based; design: dose 10 mg/kg, route intraperitoneal; details: in vivo
How it was run: (§2)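 CD-1 mice, single intraperitoneal dose of 10 mg/kg, n = 3. Plasma concentration followed over time, giving Cmax, Tmax and AUC.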

Mus musculus [6] = assay: Increase in body weight in Lewis lung carcinoma bearing C57BL/6J mouse at 3 mg/kg, ip bid after 4 days; assay type: functional, organism-based; design: dose 3 mg/kg
How it was run: (§3)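 Male C57BL/6J mice inoculated with Lewis lung carcinoma cells. From day 11 after inoculation, mice were dosed i.p. twice daily at 3 or 9 mg/kg for 4 days and compared with vehicle-treated tumor-bearing controls. Food intake and body weight were recorded; lean body mass was measured by DEXA.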

[7] = AUC in dog at 5 mg/kg, iv; assay type: ADME, organism-based, Canis lupus familiaris; design: dose 5 mg/kg, route intravenous; details: plasma
Cytochrome P450 2C9 = Cytochrome P450 2C9 (Homo sapiens, UniProt P11712); assay: Inhibition of CYP2C9; assay type: ADME
Chain of Cytochrome P450 2C9 (P11712 whole entry): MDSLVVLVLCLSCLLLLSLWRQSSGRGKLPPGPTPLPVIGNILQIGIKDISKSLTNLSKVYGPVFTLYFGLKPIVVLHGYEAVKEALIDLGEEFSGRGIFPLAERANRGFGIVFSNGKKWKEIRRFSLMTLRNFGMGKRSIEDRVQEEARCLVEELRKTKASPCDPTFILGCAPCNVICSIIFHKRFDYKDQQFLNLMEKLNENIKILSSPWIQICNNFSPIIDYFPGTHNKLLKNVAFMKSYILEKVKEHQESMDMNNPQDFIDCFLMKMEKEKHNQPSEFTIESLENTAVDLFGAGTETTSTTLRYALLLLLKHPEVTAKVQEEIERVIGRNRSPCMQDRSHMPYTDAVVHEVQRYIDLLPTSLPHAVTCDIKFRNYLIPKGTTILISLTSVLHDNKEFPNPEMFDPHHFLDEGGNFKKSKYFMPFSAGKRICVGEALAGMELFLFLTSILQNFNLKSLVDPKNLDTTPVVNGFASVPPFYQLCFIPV

Mus musculus [8] = assay: Increase in lean body mass in Lewis lung carcinoma bearing C57BL/6J mouse at 9 mg/kg, ip bid after 4 days; assay type: functional; details: route intraperitoneal; how it was run: as §3
[9] = Cmax in CD1 mouse at 10 mg/kg, po after 6 hrs; assay type: ADME, organism-based; design: dose 10 mg/kg, route oral; details: in vivo; how it was run: as §1
[10] = Ratio of drug level in brain to plasma in Sprague-Dawley rat at 10 mg/kg, po after 1 hr; assay type: ADME, organism-based; design: dose 10 mg/kg, route oral; details: brain and plasma, read-out: BPR
How it was run: (§4)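 Sprague–Dawley rats, three animals per route; i.v. dose 5 mg/kg and oral 10 mg/kg. Brain concentrations and brain/plasma ratios taken from the oral dosing at 1 and 4 h post-dose.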

[11] = Cmax in monkey at 10 mg/kg, po; assay type: ADME, organism-based, Macaca mulatta; design: dose 10 mg/kg, route oral; details: rhesus monkey, in vivo
[12] = Drug level in Sprague-Dawley rat brain at 10 mg/kg, po after 1 hr; assay type: ADME, organism-based; design: dose 10 mg/kg, route oral; details: read-out: Drug uptake
[13] = AUC in monkey at 5 mg/kg, iv; assay type: ADME, organism-based, Macaca mulatta; design: dose 5 mg/kg, route intravenous; details: rhesus monkey, plasma
[14] = Plasma concentration in CD1 mouse at 10 mg/kg, ip after 8 hrs; assay type: ADME, organism-based; design: dose 10 mg/kg, route intraperitoneal
[15] = biological target: Melanocyte-stimulating hormone receptor (Homo sapiens, UniProt Q01726); assay: Displacement of [125I]NDPMSH from human MC1R expressed in HEK293 cells at 10 uM; assay type: cell-based
Chain of Melanocyte-stimulating hormone receptor (Q01726 whole entry, looked up): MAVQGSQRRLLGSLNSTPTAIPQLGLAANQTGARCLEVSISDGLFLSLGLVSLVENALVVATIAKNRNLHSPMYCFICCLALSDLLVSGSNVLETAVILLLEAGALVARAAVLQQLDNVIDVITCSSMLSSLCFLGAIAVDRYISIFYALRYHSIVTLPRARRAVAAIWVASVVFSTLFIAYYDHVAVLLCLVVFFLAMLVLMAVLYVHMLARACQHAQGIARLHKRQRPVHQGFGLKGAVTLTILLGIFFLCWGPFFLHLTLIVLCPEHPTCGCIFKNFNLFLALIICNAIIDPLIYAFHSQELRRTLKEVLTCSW

[16] = Volume of distribution in dog at 5 mg/kg, iv; assay type: ADME, organism-based, Canis lupus familiaris; design: dose 5 mg/kg, route intravenous; details: in vivo
[17] = AUC in CD1 mouse at 10 mg/kg, ip; assay type: ADME, organism-based; design: dose 10 mg/kg, route intraperitoneal; details: plasma; how it was run: as §2
[18] = Distribution coefficient, log D by shake flask method; assay type: physicochemical; details: octanol/water
How it was run: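 LogD measured by the shake-flask method; described elsewhere in the paper as lipophilicity at pH 7.4.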

[19] = Ratio of drug level in brain to plasma in Sprague-Dawley rat at 10 mg/kg, po after 4 hrs; assay type: ADME, organism-based; design: dose 10 mg/kg, route oral; details: brain and plasma, read-out: BPR; how it was run: as §4
[20] = Ratio of drug level in brain to plasma in CD1 mouse at 5 mg/kg, iv after 1 hr; assay type: ADME, organism-based; design: dose 5 mg/kg, route intravenous; details: brain and plasma, read-out: BPR
[21] = Cmax in dog at 10 mg/kg, po; assay type: ADME, organism-based, Canis lupus familiaris; design: dose 10 mg/kg, route oral; details: in vivo
Cytochrome P450 1A2 = biological target: T2, Cytochrome P450 1A2 (Homo sapiens, UniProt P05177); assay: Inhibition of CYP1A2; assay type: ADME
T2 sequence (P05177 whole entry): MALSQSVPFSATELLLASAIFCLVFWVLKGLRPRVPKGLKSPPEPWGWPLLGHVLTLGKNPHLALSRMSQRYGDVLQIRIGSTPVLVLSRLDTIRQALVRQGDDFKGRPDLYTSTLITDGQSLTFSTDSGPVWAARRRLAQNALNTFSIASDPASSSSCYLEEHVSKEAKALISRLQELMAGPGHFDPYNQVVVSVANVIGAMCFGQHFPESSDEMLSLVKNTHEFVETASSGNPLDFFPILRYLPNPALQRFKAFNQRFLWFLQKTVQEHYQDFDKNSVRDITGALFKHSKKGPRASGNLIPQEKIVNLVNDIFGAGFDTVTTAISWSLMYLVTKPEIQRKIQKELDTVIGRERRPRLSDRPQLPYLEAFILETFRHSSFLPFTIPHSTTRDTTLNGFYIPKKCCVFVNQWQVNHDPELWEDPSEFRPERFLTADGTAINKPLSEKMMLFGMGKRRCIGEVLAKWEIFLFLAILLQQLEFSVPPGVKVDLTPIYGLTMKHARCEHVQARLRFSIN

Cytochrome P450 2D6 = Cytochrome P450 2D6 (Homo sapiens, UniProt P10635); assay: Inhibition of CYP2D6; assay type: ADME
Chain of Cytochrome P450 2D6 (P10635 whole entry): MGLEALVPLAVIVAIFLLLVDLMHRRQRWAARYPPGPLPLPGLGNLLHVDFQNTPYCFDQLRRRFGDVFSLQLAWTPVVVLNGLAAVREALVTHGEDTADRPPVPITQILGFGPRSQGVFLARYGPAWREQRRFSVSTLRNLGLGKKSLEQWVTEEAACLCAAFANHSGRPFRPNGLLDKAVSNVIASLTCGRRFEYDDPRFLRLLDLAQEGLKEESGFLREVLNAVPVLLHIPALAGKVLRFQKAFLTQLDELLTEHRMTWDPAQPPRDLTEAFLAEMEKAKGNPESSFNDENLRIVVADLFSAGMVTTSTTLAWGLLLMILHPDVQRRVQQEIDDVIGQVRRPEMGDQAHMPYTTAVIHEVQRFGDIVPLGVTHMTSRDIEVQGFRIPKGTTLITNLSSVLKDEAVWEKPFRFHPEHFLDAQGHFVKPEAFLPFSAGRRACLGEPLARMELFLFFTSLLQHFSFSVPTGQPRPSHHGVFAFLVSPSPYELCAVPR

Melanocortin receptor 4 [22] = biological target: Melanocortin receptor 4 (Homo sapiens, UniProt P32245); assay: Displacement of [125I]NDPMSH from human MC4R expressed in HEK293 cells; assay type: cell-based
Chain of Melanocortin receptor 4 (Homo sapiens, UniProt P32245) (P32245 whole entry): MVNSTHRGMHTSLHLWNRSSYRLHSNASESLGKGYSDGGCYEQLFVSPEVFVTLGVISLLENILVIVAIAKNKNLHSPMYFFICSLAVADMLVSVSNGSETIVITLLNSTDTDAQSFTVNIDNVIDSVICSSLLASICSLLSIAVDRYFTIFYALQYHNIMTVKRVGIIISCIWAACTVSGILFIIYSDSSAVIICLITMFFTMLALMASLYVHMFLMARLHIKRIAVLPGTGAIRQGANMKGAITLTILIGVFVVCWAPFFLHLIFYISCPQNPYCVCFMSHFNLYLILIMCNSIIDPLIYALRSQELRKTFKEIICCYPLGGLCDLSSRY

[23] = Clearance in dog at 5 mg/kg, iv; assay type: ADME, organism-based, Canis lupus familiaris; design: dose 5 mg/kg, route intravenous; details: in vivo
[24] = Tmax in monkey at 10 mg/kg, po; assay type: ADME, organism-based, Macaca mulatta; design: dose 10 mg/kg, route oral; details: rhesus monkey, in vivo
[25] = Half life in monkey at 5 mg/kg, iv; assay type: ADME, organism-based, Macaca mulatta; design: dose 5 mg/kg, route intravenous; details: rhesus monkey, in vivo
[26] = Cmax in Sprague-Dawley rat at 10 mg/kg, po; assay type: ADME, organism-based; design: dose 10 mg/kg, route oral; details: in vivo
[27] = Half life in dog at 5 mg/kg, iv; assay type: ADME, organism-based, Canis lupus familiaris; design: dose 5 mg/kg, route intravenous; details: in vivo
[28] = Ratio of drug level in brain to plasma in CD1 mouse at 5 mg/kg, iv after 4 hrs; assay type: ADME, organism-based; design: dose 5 mg/kg, route intravenous; details: brain and plasma, read-out: BPR
[29] = Drug level in Sprague-Dawley rat brain at 10 mg/kg, po after 4 hrs; assay type: ADME, organism-based; design: dose 10 mg/kg, route oral; details: read-out: Drug uptake
Melanocortin receptor 4 [30] = biological target: Melanocortin receptor 4 (Mus musculus, UniProt P56450); assay: Binding affinity to mouse MC4R
Chain of Melanocortin receptor 4 (Mus musculus, UniProt P56450) (P56450 whole entry): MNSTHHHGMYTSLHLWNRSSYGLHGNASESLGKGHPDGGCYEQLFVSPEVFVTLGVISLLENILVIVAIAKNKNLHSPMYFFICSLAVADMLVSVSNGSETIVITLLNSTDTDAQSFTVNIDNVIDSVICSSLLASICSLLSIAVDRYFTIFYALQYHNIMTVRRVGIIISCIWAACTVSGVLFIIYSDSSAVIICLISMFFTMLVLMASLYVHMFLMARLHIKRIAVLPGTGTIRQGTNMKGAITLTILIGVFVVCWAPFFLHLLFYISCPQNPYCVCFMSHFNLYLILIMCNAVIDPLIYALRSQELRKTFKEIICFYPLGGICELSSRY

[31] = biological target: T1, Growth hormone secretagogue receptor type 1; assay: Binding affinity to GHSR
[32] = Tmax in CD1 mouse at 10 mg/kg, po; assay type: ADME, organism-based; design: dose 10 mg/kg, route oral; details: in vivo
How it was run: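 CD-1 mice, three animals per route; single i.v. dose at 5 mg/kg and oral gavage at 10 mg/kg. Plasma PK parameters derived; brain concentrations and brain/plasma ratios taken from the i.v. dosing at 1 and 4 h.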

[33] = Drug level in CD1 mouse brain at 5 mg/kg, iv after 1 hr; assay type: ADME, organism-based; design: dose 5 mg/kg, route intravenous; details: read-out: Drug uptake; how it was run: as §1
Melanocortin receptor 3 [34] = biological target: Melanocortin receptor 3 (Mus musculus, UniProt P33033); assay: Binding affinity to mouse MC3R
Chain of Melanocortin receptor 3 (Mus musculus, UniProt P33033) (P33033 whole entry): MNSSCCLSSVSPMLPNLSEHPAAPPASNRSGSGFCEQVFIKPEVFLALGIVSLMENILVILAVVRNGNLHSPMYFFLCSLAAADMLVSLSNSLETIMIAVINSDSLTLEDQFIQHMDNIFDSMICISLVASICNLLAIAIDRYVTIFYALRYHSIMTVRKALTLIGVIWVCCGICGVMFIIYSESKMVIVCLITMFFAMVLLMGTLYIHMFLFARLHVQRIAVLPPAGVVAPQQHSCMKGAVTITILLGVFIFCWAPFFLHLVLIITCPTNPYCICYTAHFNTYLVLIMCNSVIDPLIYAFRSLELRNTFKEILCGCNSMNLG

Melanocortin receptor 5 = Melanocortin receptor 5 (Homo sapiens, UniProt P33032); assay: Displacement of [125I]NDPMSH from human MC5R expressed in HEK293 cells; assay type: cell-based
Chain of Melanocortin receptor 5 (P33032 whole entry): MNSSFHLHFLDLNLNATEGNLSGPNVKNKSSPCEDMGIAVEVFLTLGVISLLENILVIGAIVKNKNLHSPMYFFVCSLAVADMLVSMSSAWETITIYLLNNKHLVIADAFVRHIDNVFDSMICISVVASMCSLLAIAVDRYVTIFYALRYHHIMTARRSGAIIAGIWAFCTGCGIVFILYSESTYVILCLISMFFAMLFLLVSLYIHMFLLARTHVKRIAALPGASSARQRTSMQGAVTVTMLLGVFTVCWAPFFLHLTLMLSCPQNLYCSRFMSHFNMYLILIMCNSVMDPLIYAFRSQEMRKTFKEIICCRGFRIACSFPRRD

[35] = Oral bioavailability in Sprague-Dawley rat at 10 mg/kg, po; assay type: ADME, organism-based; details: in vivo; how it was run: as §4
[36] = Tmax in dog at 10 mg/kg, po; assay type: ADME, organism-based, Canis lupus familiaris; design: dose 10 mg/kg, route oral; details: in vivo
Melanocortin receptor 3 [37] = biological target: Melanocortin receptor 3 (Homo sapiens, UniProt P41968); assay: Displacement of [125I]NDPMSH from human MC3R expressed in HEK293 cells; assay type: cell-based
Chain of Melanocortin receptor 3 (Homo sapiens, UniProt P41968) (P41968 whole entry): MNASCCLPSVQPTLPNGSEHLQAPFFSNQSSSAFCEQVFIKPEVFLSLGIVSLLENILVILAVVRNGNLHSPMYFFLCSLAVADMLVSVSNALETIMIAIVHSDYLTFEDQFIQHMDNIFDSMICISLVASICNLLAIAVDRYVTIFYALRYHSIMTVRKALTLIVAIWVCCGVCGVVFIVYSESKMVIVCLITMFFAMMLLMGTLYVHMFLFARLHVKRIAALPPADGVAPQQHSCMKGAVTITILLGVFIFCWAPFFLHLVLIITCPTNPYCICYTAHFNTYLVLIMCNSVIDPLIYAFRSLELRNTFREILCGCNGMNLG

[38] = Ratio of drug level in brain to plasma in CD1 mouse at 10 mg/kg, ip; assay type: ADME, organism-based; design: dose 10 mg/kg, route intraperitoneal; details: read-out: BPR

T1 sequence (Q92847 whole entry): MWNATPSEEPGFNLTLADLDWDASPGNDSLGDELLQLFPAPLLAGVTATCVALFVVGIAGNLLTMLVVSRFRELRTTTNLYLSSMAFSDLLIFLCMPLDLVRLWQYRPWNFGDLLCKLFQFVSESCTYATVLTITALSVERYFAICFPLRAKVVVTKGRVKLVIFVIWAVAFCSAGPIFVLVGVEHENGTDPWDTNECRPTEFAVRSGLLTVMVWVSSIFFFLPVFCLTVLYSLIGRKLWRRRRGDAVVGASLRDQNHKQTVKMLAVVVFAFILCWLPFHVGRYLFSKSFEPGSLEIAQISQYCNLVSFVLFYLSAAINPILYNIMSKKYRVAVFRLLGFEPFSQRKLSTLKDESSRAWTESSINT

AUC [1]: 1.87 µg·h/mL
pEC50 [2]: 6.14
Intrinsic activity [2]: 47%
Vd [3]: 8.5 L/kg
AUC [4]: 1.16 µg·h/mL
Cmax [5]: 1.52 µg/mL
AUC [7]: 2.51 µg·h/mL
pIC50 (Cytochrome P450 2C9): < 5.00
Cmax [9]: 0.132 µg/mL
Kp at 1 h [10]: 0.1
Cmax [11]: 0.108 µg/mL
concentration at 1 h [12]: 3 ng/g
AUC [13]: 3.7 µg·h/mL
concentration at 8 h [14]: 0.1 µg/mL
Activity [15]: 20%
Vd [16]: 11.8 L/kg
AUC [17]: 3.07 µg·h/mL
logD [18]: 3.9
Kp at 4 h [19]: 0.3
Kp at 1 h [20]: 2.4
Cmax [21]: 0.142 µg/mL
pIC50 (Cytochrome P450 1A2): < 5.00
pIC50 (Cytochrome P450 2D6): < 5.00
pKi (Melanocortin receptor 4 [22]): 8.47
clearance [23]: 1.76 L/h/kg
Tmax [24]: 2.7 h
half-life [25]: 4.1 h
Cmax [26]: 0.163 µg/mL
half-life [27]: 4.7 h
Kp at 4 h [28]: 2.2
concentration at 4 h [29]: 27 ng/g
pKi (Melanocortin receptor 4 [30]): 7.74
pKi [31]: 6.34
Tmax [32]: 0.5 h
concentration at 1 h [33]: 800 ng/g
pKi (Melanocortin receptor 3 [34]): 6.47
pKi (Melanocortin receptor 5): 6.22
bioavailability [35]: 18%
Tmax [36]: 1 h
pKi (Melanocortin receptor 3 [37]): 6.15
Kp [38]: 2
SMILES: CC(C)C[C@H](NC(=O)CCN(C)C)c1cc(Cl)ccc1N1CCN(C(=O)[C@H](C)Cc2ccc(Cl)cc2)CC1
Activity (Mus musculus [6]): Active
Activity (Mus musculus [8]): 15%

— ChEMBL document CHEMBL1138325, “Design, synthesis, in vitro, and in vivo characterization of phenylpiperazines and pyridinylpiperazines as potent and selective antagonists of the melanocortin-4 receptor” (J Med Chem, 2007)
